A short description of series [1]: Cytotoxicity against human MT4 cells after 96 hrs by MTT method. Format: cell-based. A digest of the protocol: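 Exponentially growing MT-4 cells (CD4+ T-cells carrying integrated HTLV-1) seeded at 1×10^5 cells/mL in RPMI-1640 with 10% FCS, penicillin and streptomycin, with or without serial compound dilutions; 96 h at 37 °C, humidified 5% CO2. Viability by MTT; value = concentration reducing proliferation by 50%, untreated controls undergoing at least three rounds of multiplication.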
In general terms: Formazan colour is commonly taken as a measure of viable cells.

Series [2] deals with Bovine viral diarrhea virus 1. Put plainly: Antiviral activity against BVDV in MDBK cells assessed as inhibition of virus-induced cytopathogenicity after 2 to 3 days by MTT method. To be noted: Bovine viral diarrhea virus isolates and strains. Format: functional, organism-based. A digest of the protocol:
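MDBK cells seeded 2.5×10^4 cells/well, grown overnight to confluence at 37 °C, 5% CO2; infected at moi 0.01 in serum-free medium; after 1 h, MEM Earle's with 1% inactivated FCS ± serial compound dilutions (DMSO stock diluted in medium) added. Viability read by MTT after 2-3 days at 37 °C; EC50 = 50% protection from cytopathogenicity; mean of three determinations.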
Background: Protection from cytopathic effect is a common read-out in antiviral testing.

The next series deals with Reovirus sp. Put plainly: Antiviral activity against Reovirus. Format: functional, organism-based.
For another series, the system named is Enterovirus C. Put plainly: Antiviral activity against Poliovirus Sb1 in Vero 76 cells after 2 days by plaque reduction assay. Format: functional, organism-based. To be noted: 48 h. A digest of the protocol: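 Vero 76 monolayers (2×10^5 cells/well, grown overnight) infected with Sabin strain at 50-100 PFU/well. Unabsorbed virus removed, then DMEM with 1% inactivated FCS and 0.75% methyl cellulose added, with or without serial compound dilutions (100 mM DMSO stock diluted in medium). Held 2 days at 37 °C, then fixed and stained with ethanol/crystal violet and plaques counted. EC50 (50% plaque reduction) by linear regression; mean of three determinations.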
On the technique in general: Plaques are areas of infected cells; plaque reduction assays count them against a control.

The nature of series [3]: Cytotoxicity against BHK1 cells after 48 to 120 hrs by MTT method. Format: cell-based, Mesocricetus auratus. As to conditions: hamster. A digest of the protocol: (§1)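 Cells placed in maintenance medium at initial 1×10^6 (BHK) or 6×10^5 (MDBK) cells/mL, with or without serial compound dilutions, run in parallel with antiviral tests. Viability by MTT after 48–120 h at 37 °C, humidified 5% CO2; CC50 = concentration reducing mock-infected cell viability by 50%; mean of three determinations.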

In series [4] the test system is Human immunodeficiency virus 1. The series is described as follows: Antiviral activity against HIV1 in MT4 cells by plaque reduction assay. Format: functional, organism-based. As to conditions: Human immunodeficiency virus 1, MT4.
Series [5] is described as follows: Cytotoxicity against MDBK cells after 48 to 120 hrs by MTT method. To be noted: cattle. Format: cell-based, Bos taurus. A digest of the protocol: as §1
Series [6] can be described thus: Cytotoxicity against Vero 76 cells after 48 to 120 hrs by MTT method. Format: cell-based. As to conditions: chlorocebus sabaeus.
The subject of another series is Coxsackievirus B2. The series is described as follows: Antiviral activity against CVB2 in Vero 76 cells after 3 days by plaque reduction assay. To be noted: Enterovirus B, 72 h. Format: functional, organism-based. A digest of the protocol:
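Vero 76 cells seeded 2×10^5 cells/well, confluent overnight; infected to give 50-100 PFU/well; unadsorbed virus removed, then DMEM with 1% inactivated FCS and 0.75% methyl cellulose ± serial dilutions added. After 3 days at 37 °C, fixed and stained with 50% ethanol/0.8% crystal violet in PBS; plaques counted; EC50 by linear regression.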

Series [7] concerns Respiratory syncytial virus. The series is described as follows: Antiviral activity against RSV. Format: functional, organism-based.
Series [8] concerns Vesicular stomatitis virus. Put plainly: Antiviral activity against VSV. Format: functional, organism-based.
Another series concerns Yellow fever virus. The series is described as follows: Antiviral activity against YFV in BHK1 cells assessed as inhibition of virus-induced cytopathogenicity after 2 to 3 days by MTT method. Format: functional, organism-based.

For 12 compounds, CC50, EC50 and Activity results are on record in ChEMBL document CHEMBL1146386, “Design, synthesis, and preliminary in vitro and in silico antiviral activity of [4,7]phenantrolines and 1-oxo-1,4-dihydro-[4,7]phenantrolines against single-stranded positive-sense RNA genome viruses” (Bioorg Med Chem, 2007).

Active and inactive are the calls of the source. The rule behind the calls is not given here.

`O=c1cc[nH]c2ccc3ncccc3c12`: the CC50 (in general, the concentration at which the toxic effect on the cells reaches its halfway point) at 96 h in series [1] is above 100 µM. Also, the EC50 (as a rule, the midpoint of the concentration-response curve) is 95 µM in series [2]; above 100 µM in the series on Enterovirus C; above 100 µM in [4]; above 100 µM with Coxsackievirus B2; above 66 µM in the series with Yellow fever virus. Also, the outcome (with Reovirus sp.; in series [7]; in series [8]) was inactive. Also, the figures for the CC50 in [3], in series [5] and in series [6] were 66 µM, above 100 µM and above 100 µM, respectively.

In [1], `Nc1ccnc2c(Cl)c(Cl)c3ncccc3c12` displayed a CC50 at 96 h of 7.2 µM. The EC50 in series [2] was at least 24 µM; with Enterovirus C, 14 µM; in series [4], above 7.2 µM; with Coxsackievirus B2, 2 µM; with Yellow fever virus it was above 11 µM. For the same compound, the result (with Reovirus sp.; in [7]; in series [8]) was inactive. Also, the CC50 worked out at 11 µM in series [3], 24 µM in series [5] and 40 µM in series [6].

`O=c1cc[nH]c2c(Cl)c(Cl)c3ncccc3c12` had a CC50 at 96 h in series [1] of 47 µM. The EC50 in [2] was 16 µM; in the series with Enterovirus C it was above 80 µM; in series [4] it was above 47 µM; in the series with Coxsackievirus B2, above 80 µM; in the series with Yellow fever virus it was above 100 µM. Besides, the outcome (with Reovirus sp.; in series [7]; in [8]) was inactive. For the same compound, the CC50 in series [3] was above 100 µM; in series [5], above 100 µM; in [6], 80 µM.

In turn, `O=C(O)c1c[nH]c2c(Cl)c(Cl)c3ncccc3c2c1=O` displayed a cytotoxic concentration (CC50) at 96 h in series [1] above 100 µM. For the same compound, the EC50 in [2] is above 100 µM; in the series on Enterovirus C, 85 µM; in [4], above 100 µM; in the series on Coxsackievirus B2, above 100 µM; with Yellow fever virus it was above 23 µM. The outcome (in the series on Reovirus sp.; in series [7]; in series [8]) was inactive. In addition, the CC50 in series [3] is 23 µM; in [5], above 100 µM; in series [6], 100 µM.

Consider `CCOc1ccnc2ccc3ncccc3c12`, for which the CC50 at 96 h in series [1] was 56 µM. In addition, the EC50 in [2] is 6 µM; with Enterovirus C, 17 µM; in [4] it was above 56 µM; in the series with Coxsackievirus B2, 5 µM; in the series on Yellow fever virus, above 35 µM. Besides, the result (with Reovirus sp.; in series [7]; in [8]) was inactive. The CC50 came out at 35 µM in series [3], 64 µM in series [5] and 80 µM in series [6].

Turning to `CCOC(=O)c1c[nH]c2c(Cl)c(Cl)c3ncccc3c2c1=O`, the CC50 at 96 h in series [1] turned out to be 32 µM. Also, the EC50 was 35 µM in [2]; above 90 µM in the series on Enterovirus C; above 32 µM in [4]; above 90 µM in the series with Coxsackievirus B2; above 25 µM in the series on Yellow fever virus. The result (in the series on Reovirus sp.; in series [7]; in series [8]) was inactive. Also, the values for the 50% cytotoxic concentration (CC50) in series [3], in [5] and in [6] were 25 µM, above 100 µM and 90 µM, respectively.

In series [1], `CCOc1ccnc2c(Cl)c(Cl)c3ncccc3c12` had a CC50 at 96 h above 100 µM. The EC50 was 25 µM in series [2]; 11 µM in the series on Enterovirus C; above 100 µM in series [4]; 2 µM in the series on Coxsackievirus B2; above 25 µM in the series on Yellow fever virus. In addition, the result (in the series with Reovirus sp.; in series [7]; in [8]) was inactive. Besides, the values for the CC50 in [3], in series [5] and in series [6] were 25 µM, 64 µM and 75 µM, respectively.

Consider `Clc1c(Cl)c2nccc(Cl)c2c2cccnc12`, for which, in series [1], the CC50 at 96 h came out at 6.4 µM. The EC50 is above 54 µM in [2]; above 100 µM with Enterovirus C; above 6.4 µM in [4]; above 100 µM in the series with Coxsackievirus B2; above 100 µM with Yellow fever virus. Further, the outcome (in the series with Reovirus sp.; in [7]; in [8]) was inactive. The CC50 in [3] was above 100 µM; in [5] it was 54 µM; in series [6] it was above 100 µM.

In turn, `c1cnc2ccc3ncccc3c2c1` gave a CC50 at 96 h in series [1] of 61 µM. Moreover, the EC50 in [2] was 17 µM; in the series with Enterovirus C, above 80 µM; in series [4] it was above 61 µM; in the series on Coxsackievirus B2, above 80 µM; in the series with Yellow fever virus, above 100 µM. The result (in the series on Reovirus sp.; in series [7]; in series [8]) was inactive. In addition, the values for the 50% cytotoxic concentration (CC50) in [3], in series [5] and in [6] were above 100 µM, above 100 µM and 80 µM, respectively.

Consider `CC(=O)Nc1ccnc2c(Cl)c(Cl)c3ncccc3c12`, for which, in [1], the CC50 at 96 h stood at 13 µM. Moreover, the EC50 in [2] is 22 µM; with Enterovirus C, 21 µM; in [4], above 13 µM; in the series on Coxsackievirus B2, 2 µM; with Yellow fever virus, above 18 µM. For the same compound, the outcome (in the series with Reovirus sp.; in [7]; in [8]) was inactive. Besides, the figures for the CC50 in [3], in [5] and in series [6] were 18 µM, 32 µM and 50 µM, respectively.

As for `Nc1ccnc2ccc3ncccc3c12`, the CC50 at 96 h in [1] worked out at 50 µM. The EC50 is 9 µM in series [2]; above 90 µM with Enterovirus C; above 50 µM in [4]; above 90 µM in the series on Coxsackievirus B2; above 100 µM in the series with Yellow fever virus. Moreover, the outcome (in the series with Reovirus sp.; in series [7]; in series [8]) was inactive. Moreover, the CC50 was above 100 µM in [3], 63 µM in series [5] and 90 µM in series [6].

As to `Clc1c(Cl)c2ncccc2c2cccnc12`, half-maximal cytotoxicity in series [1] (CC50 at 96 h) was put at 24 µM. In addition, the EC50 in series [2] was 16 µM; in the series with Enterovirus C, 6 µM; in [4], above 24 µM; with Coxsackievirus B2, 11 µM; in the series on Yellow fever virus it was above 100 µM. For the same compound, the result (in the series on Reovirus sp.; in [7]; in [8]) was inactive. For the same compound, the CC50 is above 100 µM in series [3], above 100 µM in series [5] and 25 µM in series [6].
